Values after ≈ are worked out from the molar mass of the structure shown.
Tests used:
Type in all cases: functional
[1] = tested on: Mycobacterium tuberculosis; test: Antimycobacterial activity against Mycobacterium tuberculosis H37Rv ATCC 27294 incubated for 7 days by microplate Alamar Blue assay; conditions: H37Rv ATCC 27294, 168 h
How it was run: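 Fluorescence read-out. MIC is the lowest concentration that reduces fluorescence by at least 90% relative to the mean of replicate bacterium-only controls. Isoniazid and rifampicin were included as reference drugs.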

Escherichia coli [2] = test: Antibacterial activity against Escherichia coli ATCC 25922 after 18 to 24 hrs by two-fold serial dilution method
How it was run: (§1)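 Twofold serial dilution in agar media against Gram-positive and Gram-negative strains. Plates incubated at 35 °C for 18–24 h. MIC read as the lowest compound concentration giving complete inhibition of bacterial growth.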

Escherichia coli [3] = test: Antibacterial activity against extended-spectrum beta-lactamase producing Escherichia coli 14-1 after 18 to 24 hrs by two-fold serial dilution method; how it was run: as §1
Escherichia coli [4] = test: Antibacterial activity against extended-spectrum beta-lactamase producing Escherichia coli 14-2 after 18 to 24 hrs by two-fold serial dilution method; how it was run: as §1
Escherichia coli [5] = test: Antibacterial activity against Escherichia coli 14-1 after 18 to 24 hrs by two-fold serial dilution method; how it was run: as §1
Escherichia coli [6] = test: Antibacterial activity against Escherichia coli 14-2 after 18 to 24 hrs by two-fold serial dilution method; how it was run: as §1
Klebsiella pneumoniae [7] = test: Antibacterial activity against extended-spectrum beta-lactamase producing Klebsiella pneumoniae 14-17 after 18 to 24 hrs by two-fold serial dilution method; how it was run: as §1
Klebsiella pneumoniae [8] = test: Antibacterial activity against extended-spectrum beta-lactamase producing Klebsiella pneumoniae 14-18 after 18 to 24 hrs by two-fold serial dilution method; how it was run: as §1
Klebsiella pneumoniae [9] = test: Antibacterial activity against extended-spectrum beta-lactamase producing Klebsiella pneumoniae 14-19 after 18 to 24 hrs by two-fold serial dilution method; how it was run: as §1
Klebsiella pneumoniae [10] = test: Antibacterial activity against Klebsiella pneumoniae 14-1 after 18 to 24 hrs by two-fold serial dilution method; how it was run: as §1
Klebsiella pneumoniae [11] = test: Antibacterial activity against Klebsiella pneumoniae 14-2 after 18 to 24 hrs by two-fold serial dilution method; how it was run: as §1
Klebsiella pneumoniae [12] = test: Antibacterial activity against Klebsiella pneumoniae 14-3 after 18 to 24 hrs by two-fold serial dilution method; how it was run: as §1
Klebsiella pneumoniae [13] = test: Antibacterial activity against Klebsiella pneumoniae 14-4 after 18 to 24 hrs by two-fold serial dilution method; how it was run: as §1
Pseudomonas aeruginosa [14] = test: Antibacterial activity against Pseudomonas aeruginosa ATCC 27853 after 18 to 24 hrs by two-fold serial dilution method; how it was run: as §1
Pseudomonas aeruginosa [15] = test: Antibacterial activity against Pseudomonas aeruginosa 14-9 after 18 to 24 hrs by two-fold serial dilution method; how it was run: as §1
Pseudomonas aeruginosa [16] = test: Antibacterial activity against Pseudomonas aeruginosa 14-14 after 18 to 24 hrs by two-fold serial dilution method; how it was run: as §1
Pseudomonas aeruginosa [17] = test: Antibacterial activity against Pseudomonas aeruginosa 14-15 after 18 to 24 hrs by two-fold serial dilution method; how it was run: as §1
Pseudomonas aeruginosa [18] = test: Antibacterial activity against Pseudomonas aeruginosa 14-16 after 18 to 24 hrs by two-fold serial dilution method; how it was run: as §1
Staphylococcus aureus [19] = test: Antibacterial activity against Staphylococcus aureus CMCC 26003 after 18 to 24 hrs by two-fold serial dilution method; how it was run: as §1
Staphylococcus aureus [20] = test: Antibacterial activity against methicillin-sensitive Staphylococcus aureus 14-1 after 18 to 24 hrs by two-fold serial dilution method; how it was run: as §1
Staphylococcus aureus [21] = test: Antibacterial activity against methicillin-sensitive Staphylococcus aureus 14-3 after 18 to 24 hrs by two-fold serial dilution method; how it was run: as §1
Staphylococcus aureus [22] = test: Antibacterial activity against methicillin-sensitive Staphylococcus aureus 14-4 after 18 to 24 hrs by two-fold serial dilution method; how it was run: as §1
Staphylococcus aureus [23] = test: Antibacterial activity against methicillin-resistant Staphylococcus aureus 14-4 after 18 to 24 hrs by two-fold serial dilution method
How it was run: (§2)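 Agar media, standard twofold serial dilution. MIC is the lowest concentration giving complete inhibition of bacterial growth after incubation at 35 °C for 18–24 h. Ciprofloxacin and levofloxacin were run as comparators.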

Staphylococcus aureus [24] = test: Antibacterial activity against methicillin-resistant Staphylococcus aureus 14-5 after 18 to 24 hrs by two-fold serial dilution method; how it was run: as §2
[25] = tested on: Staphylococcus epidermidis; test: Antibacterial activity against methicillin-sensitive Staphylococcus epidermidis 14-2 after 18 to 24 hrs by two-fold serial dilution method; how it was run: as §1
[26] = tested on: Staphylococcus epidermidis; test: Antibacterial activity against methicillin-resistant Staphylococcus epidermidis 14-21 after 18 to 24 hrs by two-fold serial dilution method; how it was run: as §2
[27] = tested on: Staphylococcus epidermidis; test: Antibacterial activity against methicillin-resistant Staphylococcus epidermidis 14-22 after 18 to 24 hrs by two-fold serial dilution method; how it was run: as §2
[28] = tested on: Staphylococcus epidermidis; test: Antibacterial activity against methicillin-resistant Staphylococcus epidermidis 14-37 after 18 to 24 hrs by two-fold serial dilution method; how it was run: as §2
[29] = tested on: Staphylococcus epidermidis; test: Antibacterial activity against methicillin-resistant Staphylococcus epidermidis 14-39 after 18 to 24 hrs by two-fold serial dilution method; how it was run: as §2
Streptococcus pneumoniae = test: Antibacterial activity against methicillin-resistant Streptococcus pneumoniae ATCC 19615 after 18 to 24 hrs by two-fold serial dilution method; how it was run: as §2
Enterococcus faecium [30] = test: Antibacterial activity against Enterococcus faecium 14-2 after 18 to 24 hrs by two-fold serial dilution method; how it was run: as §1
Enterococcus faecium [31] = test: Antibacterial activity against Enterococcus faecium 14-5 after 18 to 24 hrs by two-fold serial dilution method; how it was run: as §1
Enterococcus faecium [32] = test: Antibacterial activity against Enterococcus faecium 14-6 after 18 to 24 hrs by two-fold serial dilution method; how it was run: as §1
Enterococcus faecalis [33] = test: Antibacterial activity against Enterococcus faecalis 14-1 after 18 to 24 hrs by two-fold serial dilution method; how it was run: as §1
Enterococcus faecalis [34] = test: Antibacterial activity against Enterococcus faecalis 14-2 after 18 to 24 hrs by two-fold serial dilution method; how it was run: as §1

Row | SMILES | MIC90 [1] [µg/mL] | MIC (Escherichia coli [2]) [µg/mL] | MIC (Escherichia coli [3]) [µg/mL] | MIC (Escherichia coli [4]) [µg/mL] | MIC (Escherichia coli [5]) [µg/mL] | MIC (Escherichia coli [6]) [µg/mL] | MIC (Klebsiella pneumoniae [7]) [µg/mL] | MIC (Klebsiella pneumoniae [8]) [µg/mL] | MIC (Klebsiella pneumoniae [9]) [µg/mL] | MIC (Klebsiella pneumoniae [10]) [µg/mL] | MIC (Klebsiella pneumoniae [11]) [µg/mL] | MIC (Klebsiella pneumoniae [12]) [µg/mL] | MIC (Klebsiella pneumoniae [13]) [µg/mL] | MIC (Pseudomonas aeruginosa [14]) [µg/mL] | MIC (Pseudomonas aeruginosa [15]) [µg/mL] | MIC (Pseudomonas aeruginosa [16]) [µg/mL] | MIC (Pseudomonas aeruginosa [17]) [µg/mL] | MIC (Pseudomonas aeruginosa [18]) [µg/mL] | MIC (Staphylococcus aureus [19]) [µg/mL] | MIC (Staphylococcus aureus [20]) [µg/mL] | further results
1 | Nc1nc(-n2cc(C(=O)O)c(=O)c3cc(F)c(N4C/C(=N/OCc5ccccc5)C(CNC5CC5)C4)nc32)c(F)cc1F (stereo not given) | > 32 | 8 (≈ 13.5 µM) | 64 (≈ 108 µM) | > 128 | > 128 | > 128 | 128 (≈ 216 µM) | > 128 | 128 (≈ 216 µM) | 64 (≈ 108 µM) | 128 (≈ 216 µM) | > 128 | > 128 | 128 (≈ 216 µM) | 128 (≈ 216 µM) | 128 (≈ 216 µM) | 128 (≈ 216 µM) | 128 (≈ 216 µM) | 0.015 (≈ 0.0253 µM) | 16 (≈ 27 µM) | MIC (Staphylococcus aureus [21]): 32 µg/mL (≈ 53.9 µM); MIC (Staphylococcus aureus [22]): 32 µg/mL (≈ 53.9 µM); MIC (Staphylococcus aureus [23]): 64 µg/mL (≈ 108 µM); MIC (Staphylococcus aureus [24]): 8 µg/mL (≈ 13.5 µM); MIC [25]: 128 µg/mL (≈ 216 µM); MIC [26]: 64 µg/mL (≈ 108 µM); MIC [27]: 128 µg/mL (≈ 216 µM); MIC [28]: 128 µg/mL (≈ 216 µM); MIC [29]: 64 µg/mL (≈ 108 µM); MIC (Streptococcus pneumoniae): 16 µg/mL (≈ 27 µM); MIC (Enterococcus faecium [30]): 64 µg/mL (≈ 108 µM); MIC (Enterococcus faecium [31]): 64 µg/mL (≈ 108 µM); MIC (Enterococcus faecium [32]): 128 µg/mL (≈ 216 µM); MIC (Enterococcus faecalis [33]): 64 µg/mL (≈ 108 µM); MIC (Enterococcus faecalis [34]): 8 µg/mL (≈ 13.5 µM)
2 | CC1(CNC2CC2)CN(c2nc3c(cc2F)c(=O)c(C(=O)O)cn3-c2nc(N)c(F)cc2F)C/C1=N/OCc1ccccc1 (stereo not given) | 16 (≈ 26.3 µM) | 64 (≈ 105 µM) | > 128 | > 128 | > 128 | > 128 | > 128 | > 128 | > 128 | > 128 | > 128 | 128 (≈ 211 µM) | > 128 | 128 (≈ 211 µM) | 128 (≈ 211 µM) | 128 (≈ 211 µM) | 128 (≈ 211 µM) | > 128 | 1 (≈ 1.65 µM) | 16 (≈ 26.3 µM) | MIC (Staphylococcus aureus [21]): 8 µg/mL (≈ 13.2 µM); MIC (Staphylococcus aureus [22]): 4 µg/mL (≈ 6.58 µM); MIC (Staphylococcus aureus [23]): 16 µg/mL (≈ 26.3 µM); MIC (Staphylococcus aureus [24]): 32 µg/mL (≈ 52.7 µM); MIC [25]: 64 µg/mL (≈ 105 µM); MIC [26]: 32 µg/mL (≈ 52.7 µM); MIC [27]: 128 µg/mL (≈ 211 µM); MIC [28]: 64 µg/mL (≈ 105 µM); MIC [29]: 128 µg/mL (≈ 211 µM); MIC (Streptococcus pneumoniae): 8 µg/mL (≈ 13.2 µM); MIC (Enterococcus faecium [30]): 32 µg/mL (≈ 52.7 µM); MIC (Enterococcus faecium [31]): > 128 µg/mL; MIC (Enterococcus faecium [32]): 128 µg/mL (≈ 211 µM); MIC (Enterococcus faecalis [33]): 32 µg/mL (≈ 52.7 µM); MIC (Enterococcus faecalis [34]): 16 µg/mL (≈ 26.3 µM)

Reference: ChEMBL document CHEMBL3734675, “Synthesis, antimycobacterial and antibacterial activity of fluoroquinolone derivatives containing an 3-alkoxyimino-4-(cyclopropylanimo)methylpyrrolidine moiety” (2015)
